Results published in ChEMBL document CHEMBL1806486, “Discovery and evaluation of 3-phenyl-1H-5-pyrazolylamine-based derivatives as potent, selective and efficacious inhibitors of FMS-like tyrosine kinase-3 (FLT3)” (Bioorg Med Chem, 2011).

Experiments:
[1] = target: T1, Vascular endothelial growth factor receptor 1 (Homo sapiens, UniProt P17948); test: Inhibition of recombinant GST-tagged VEGFR1 expressed in Sf9 insect cells after 120 mins by Kinase-Glo assay
Method in brief: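 GST-VEGFR1 (R781–I1338) or GST-VEGFR2 (V789–V1356) kinase domain, 50–100 ng, from Sf9 cells. Read-out was Kinase-Glo Plus luminescence.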

Aurora kinase A = target: T2, Aurora kinase A (Homo sapiens, UniProt O14965); test: Inhibition of recombinant GST-tagged Aurora A expressed in Sf9 insect cells after 90 mins by Kinase-Glo assay
T2 sequence (O14965 whole entry): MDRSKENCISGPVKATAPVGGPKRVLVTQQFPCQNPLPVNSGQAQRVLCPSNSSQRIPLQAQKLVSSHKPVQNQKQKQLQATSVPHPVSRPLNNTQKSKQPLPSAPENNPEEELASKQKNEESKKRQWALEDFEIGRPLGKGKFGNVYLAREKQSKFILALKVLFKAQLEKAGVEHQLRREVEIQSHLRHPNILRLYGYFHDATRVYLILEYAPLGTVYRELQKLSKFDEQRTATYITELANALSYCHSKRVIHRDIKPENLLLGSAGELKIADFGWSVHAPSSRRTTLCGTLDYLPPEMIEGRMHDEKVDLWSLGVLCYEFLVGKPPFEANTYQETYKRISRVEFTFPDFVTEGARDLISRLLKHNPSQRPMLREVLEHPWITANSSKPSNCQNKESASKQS
Method in brief: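 GST-Aurora A kinase domain (S123–S401, 150 ng) from Sf9 cells. Buffer was 50 mM Tris-HCl pH 7.4 with 10 mM NaCl, 10 mM MgCl2, 0.01% BSA and 1 mM DTT. Kinase-Glo Plus was added for 20 min at 25 °C before the luminescence read.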

[2] = target: T3, Vascular endothelial growth factor receptor 2 (Homo sapiens, UniProt P35968); test: Inhibition of recombinant GST-tagged VEGFR2 expressed in Sf9 insect cells at 1 uM after 120 mins by Kinase-Glo assay
T3 sequence (P35968 whole entry): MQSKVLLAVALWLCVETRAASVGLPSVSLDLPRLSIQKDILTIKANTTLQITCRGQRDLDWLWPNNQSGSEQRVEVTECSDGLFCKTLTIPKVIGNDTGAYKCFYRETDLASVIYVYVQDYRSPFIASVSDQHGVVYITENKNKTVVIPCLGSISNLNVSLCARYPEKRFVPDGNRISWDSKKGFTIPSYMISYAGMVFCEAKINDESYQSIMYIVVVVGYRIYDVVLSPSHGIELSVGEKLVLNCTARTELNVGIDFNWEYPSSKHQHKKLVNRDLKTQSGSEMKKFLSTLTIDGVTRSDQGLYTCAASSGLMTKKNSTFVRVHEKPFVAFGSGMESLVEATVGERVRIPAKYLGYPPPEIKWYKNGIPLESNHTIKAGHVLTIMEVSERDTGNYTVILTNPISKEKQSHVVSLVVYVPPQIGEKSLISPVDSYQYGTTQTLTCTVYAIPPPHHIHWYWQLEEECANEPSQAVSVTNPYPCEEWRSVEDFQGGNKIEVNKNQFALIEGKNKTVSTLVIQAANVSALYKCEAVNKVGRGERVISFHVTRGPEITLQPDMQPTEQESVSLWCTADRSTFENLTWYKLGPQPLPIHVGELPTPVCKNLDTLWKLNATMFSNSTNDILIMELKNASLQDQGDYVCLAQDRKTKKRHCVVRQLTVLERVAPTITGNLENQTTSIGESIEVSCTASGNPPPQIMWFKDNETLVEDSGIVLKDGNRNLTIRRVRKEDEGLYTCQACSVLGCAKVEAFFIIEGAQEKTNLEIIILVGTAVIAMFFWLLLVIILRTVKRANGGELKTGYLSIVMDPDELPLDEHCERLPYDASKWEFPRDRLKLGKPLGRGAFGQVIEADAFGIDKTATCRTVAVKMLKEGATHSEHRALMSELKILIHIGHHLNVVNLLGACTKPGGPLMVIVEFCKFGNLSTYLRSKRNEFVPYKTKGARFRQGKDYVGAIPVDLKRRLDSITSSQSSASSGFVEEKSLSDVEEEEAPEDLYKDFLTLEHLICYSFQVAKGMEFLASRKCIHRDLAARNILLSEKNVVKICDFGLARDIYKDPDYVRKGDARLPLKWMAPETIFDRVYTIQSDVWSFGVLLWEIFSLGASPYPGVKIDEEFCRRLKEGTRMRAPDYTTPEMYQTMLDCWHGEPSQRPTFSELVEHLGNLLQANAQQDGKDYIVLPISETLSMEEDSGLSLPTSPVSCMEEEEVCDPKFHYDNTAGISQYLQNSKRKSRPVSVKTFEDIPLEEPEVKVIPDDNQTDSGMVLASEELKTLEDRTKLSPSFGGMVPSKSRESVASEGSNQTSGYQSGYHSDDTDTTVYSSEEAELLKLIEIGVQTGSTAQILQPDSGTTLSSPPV

MOLM-13 = test: Antiproliferation activity against human MOLM13 cells expressing FLT3 mutation assessed as cell viability after 72 hrs by MTS method; assay type: functional; conditions: MOLM-13, 72 h
[3] = target: T4, Receptor-type tyrosine-protein kinase FLT3 (Homo sapiens, UniProt P36888); test: Inhibition of GST-tagged FLT3 expressing wild type kinase domain expressed in Sf9 insect cells after 4 hrs by Kinase-Glo assay
T4 sequence (P36888 whole entry): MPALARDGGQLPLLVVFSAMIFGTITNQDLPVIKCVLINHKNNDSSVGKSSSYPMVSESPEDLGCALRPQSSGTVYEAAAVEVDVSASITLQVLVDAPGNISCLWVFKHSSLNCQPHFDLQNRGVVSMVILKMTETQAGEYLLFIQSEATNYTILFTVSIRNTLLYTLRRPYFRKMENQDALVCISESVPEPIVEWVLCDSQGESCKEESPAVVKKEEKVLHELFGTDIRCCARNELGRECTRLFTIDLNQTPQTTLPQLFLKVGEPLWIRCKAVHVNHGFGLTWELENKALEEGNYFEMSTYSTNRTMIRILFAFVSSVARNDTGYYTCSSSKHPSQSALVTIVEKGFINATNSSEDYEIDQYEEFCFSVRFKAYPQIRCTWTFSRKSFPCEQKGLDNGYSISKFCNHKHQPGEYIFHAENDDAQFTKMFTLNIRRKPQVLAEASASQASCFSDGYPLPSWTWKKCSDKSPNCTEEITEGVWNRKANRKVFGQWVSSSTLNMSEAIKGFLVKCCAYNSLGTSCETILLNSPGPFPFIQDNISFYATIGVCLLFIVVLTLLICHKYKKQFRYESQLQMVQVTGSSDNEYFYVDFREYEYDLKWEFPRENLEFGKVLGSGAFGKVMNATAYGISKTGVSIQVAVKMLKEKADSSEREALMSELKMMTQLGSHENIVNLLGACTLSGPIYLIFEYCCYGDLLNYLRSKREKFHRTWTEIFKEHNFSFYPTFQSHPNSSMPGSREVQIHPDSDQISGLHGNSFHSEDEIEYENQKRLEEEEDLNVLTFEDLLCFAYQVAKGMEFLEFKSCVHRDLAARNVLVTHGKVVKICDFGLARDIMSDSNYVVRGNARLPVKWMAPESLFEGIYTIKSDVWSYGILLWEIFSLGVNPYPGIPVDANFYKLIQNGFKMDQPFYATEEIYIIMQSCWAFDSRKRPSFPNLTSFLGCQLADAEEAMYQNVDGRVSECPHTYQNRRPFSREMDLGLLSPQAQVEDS

[4] = target: T1, Vascular endothelial growth factor receptor 1; test: Inhibition of recombinant GST-tagged VEGFR1 expressed in Sf9 insect cells at 1 uM after 120 mins by Kinase-Glo assay
[5] = target: T3, Vascular endothelial growth factor receptor 2; test: Inhibition of recombinant GST-tagged VEGFR2 expressed in Sf9 insect cells after 120 mins by Kinase-Glo assay; assay type: cell-based
U-937 = test: Antiproliferation activity against human FLT3 gene-deficient U937 cells after 72 hrs by MTS method; assay type: functional; conditions: U-937, 72 h
[6] = Antiproliferation activity against human RS4:11 cells expressing wild type FLT3 after 72 hrs by MTS method; assay type: functional; conditions: RS4-11, 72 h
MOLT-4 = test: Antiproliferation activity against human MOLT4 after 72 hrs by MTS method; assay type: functional; conditions: MOLT-4, 72 h
MV4-11 = test: Antiproliferation activity against FLT3/ITD harboring human MV4-11 cells after 72 hrs by MTS method; assay type: functional; conditions: MV4-11, 72 h
K562 = test: Antiproliferation activity against human K562 cells expressing wild type BCR/ABL after 72 hrs by MTS method; assay type: functional; conditions: K562, 72 h
[7] = Ratio GI50 for human MOLM13 cells to IC50 for GST-tagged FLT3 expressing wild type kinase domain; assay type: functional, MOLM-13

T1 sequence (P17948 whole entry, the tested form may be a part): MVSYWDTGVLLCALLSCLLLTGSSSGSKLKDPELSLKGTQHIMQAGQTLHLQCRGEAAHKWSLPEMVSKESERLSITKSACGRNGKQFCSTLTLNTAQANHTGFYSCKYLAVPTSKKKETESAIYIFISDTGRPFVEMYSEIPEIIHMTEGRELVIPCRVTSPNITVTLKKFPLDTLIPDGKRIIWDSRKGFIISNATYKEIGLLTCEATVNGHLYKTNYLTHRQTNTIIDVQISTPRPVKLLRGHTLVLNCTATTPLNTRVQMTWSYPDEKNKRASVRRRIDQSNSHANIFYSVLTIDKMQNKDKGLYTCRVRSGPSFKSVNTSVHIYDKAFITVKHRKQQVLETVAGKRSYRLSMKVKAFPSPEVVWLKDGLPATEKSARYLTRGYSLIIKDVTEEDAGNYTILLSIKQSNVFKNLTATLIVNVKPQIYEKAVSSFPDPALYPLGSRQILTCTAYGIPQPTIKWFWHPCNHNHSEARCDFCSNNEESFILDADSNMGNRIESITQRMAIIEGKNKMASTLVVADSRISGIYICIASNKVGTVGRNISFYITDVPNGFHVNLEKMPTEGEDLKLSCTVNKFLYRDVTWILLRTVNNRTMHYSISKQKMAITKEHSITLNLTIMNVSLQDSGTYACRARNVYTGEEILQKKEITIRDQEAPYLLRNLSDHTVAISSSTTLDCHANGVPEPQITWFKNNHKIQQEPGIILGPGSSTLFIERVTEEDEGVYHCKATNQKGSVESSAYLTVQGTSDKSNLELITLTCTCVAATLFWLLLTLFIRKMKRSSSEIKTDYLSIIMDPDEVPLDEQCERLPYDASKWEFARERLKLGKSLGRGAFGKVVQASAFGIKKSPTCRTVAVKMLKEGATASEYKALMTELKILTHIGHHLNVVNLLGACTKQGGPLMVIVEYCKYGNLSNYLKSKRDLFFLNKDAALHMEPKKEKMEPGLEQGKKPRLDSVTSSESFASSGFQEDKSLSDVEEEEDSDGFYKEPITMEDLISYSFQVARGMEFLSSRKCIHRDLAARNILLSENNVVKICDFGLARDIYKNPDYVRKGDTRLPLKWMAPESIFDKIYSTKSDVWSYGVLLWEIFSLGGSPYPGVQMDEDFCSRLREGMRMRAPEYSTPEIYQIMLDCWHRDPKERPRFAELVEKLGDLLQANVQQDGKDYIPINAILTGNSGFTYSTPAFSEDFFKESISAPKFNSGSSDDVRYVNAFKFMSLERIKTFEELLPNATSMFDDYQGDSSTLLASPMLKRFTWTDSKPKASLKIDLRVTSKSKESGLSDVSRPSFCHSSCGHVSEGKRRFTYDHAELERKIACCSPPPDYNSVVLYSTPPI

Row | IC50 [1] [µM] | IC50 (Aurora kinase A) [µM] | inhibition [2] [%] | GI50 (MOLM-13) [µM] | IC50 [3] [µM] | inhibition [4] [%] | IC50 [5] [µM] | GI50 (U-937) [µM] | GI50 (MOLT-4) [µM] | GI50 (MV4-11) [µM] | GI50 (K562) [µM] | SMILES | GI50 [6] [µM] | Ratio [7]
1 | > 1 | > 1 | 55 | 0.18 | 0.071 | – | – | – | – | – | – | Cc1nc(NCCN(C)C)cc(Nc2cc(-c3cccc(NS(=O)(=O)c4ccccc4)c3)n[nH]2)n1 | – | –
2 | – | 0.22 | – | 0.067 | 0.35 | 52 | 0.56 | – | – | – | – | O=C(Nc1cc(-c2cccc(NS(=O)(=O)c3ccccc3)c2)n[nH]1)c1ccc(CN2CCOCC2)cc1 | – | –
3 | – | – | – | – | – | – | – | 19 | 6.7 | 0.04 | > 20 | Cc1ccc(F)c(NC(=O)Nc2ccc(-c3cccc4[nH]nc(N)c34)cc2)c1 [LINIFANIB] | 9.2 | –
4 | > 1 | 0.54 | – | 0.12 | 0.01 | – | > 1 | – | – | – | – | Cc1nc(Nc2cc(-c3cccc(NS(=O)(=O)c4ccccc4)c3)n[nH]2)cc(N2CCC(O)CC2)n1 | – | 12
